As usually defined, the MIC80 is the lowest concentration that inhibits either 80% of growth or 80% of the strains tested, depending on the study. Higher therefore signals lower susceptibility.

What all share (type): functional
Assay [1] has as its system Nakaseomyces glabratus. As to the kind of experiment: Antifungal activity against Candida glabrata 20/I after 24 hrs by microdilution method. An outline of the steps:
(§1)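 Yeasts held on Sabouraud dextrose agar. MIC by NCCLS M27-A broth microdilution in RPMI 1640 with L-glutamine, buffered with 0.165 M MOPS to pH 7.0. Compounds in DMSO (≤2% final), twofold dilutions 500–0.48. Final inoculum 5 × 10³ ± 0.2 cfu mL⁻¹. Incubated at 35 °C; absorbance at 540 nm read at 24 and 48 h. MIC is 80% growth inhibition versus control; run twice in duplicate.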
On the technique in general: In broth dilution the organism is exposed to a series of concentrations in liquid medium.

Assay [2] deals with Candida albicans. The experiment in a line: Antifungal activity against Candida albicans ATCC 44859 after 48 hrs by microdilution method. As to conditions: for MIC80: ATCC 44859, 48 h. An outline of the steps:
as §1

The test system of assay [3] is Clavispora lusitaniae. As to the kind of experiment: Antifungal activity against Candida lusitaniae 2446/I after 24 hrs by microdilution method. In a few lines: as §1
Assay [4] concerns Candida parapsilosis. As to the kind of experiment: Antifungal activity against Candida parapsilosis ATCC 22019 after 24 hrs by microdilution method. As to conditions: for MIC80: Lodderomyces parapsilosis, ATCC 22019, 24 h. In a few lines:
as §1

In assay [5] the test system is Nakaseomyces glabratus. As to the kind of experiment: Antifungal activity against Candida glabrata 20/I after 48 hrs by microdilution method. An outline of the steps: as §1
The test system of assay [6] is Trichophyton mentagrophytes. As to the kind of experiment: Antifungal activity against Trichophyton mentagrophytes 445 after 72 hrs by microdilution method. As to conditions: for MIC80: Trichophyton mentagrophytes, 445, 72 h. In a few lines:
(§2)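 Dermatophyte held on Sabouraud dextrose agar. M27-A microdilution in MOPS-buffered (0.165 M, pH 7.0) RPMI 1640 with L-glutamine. DMSO ≤2% final; twofold dilutions 500–0.48. Inoculum 5 × 10³ ± 0.2 cfu mL⁻¹ final. Incubated at 35 °C; MIC read visually at 72 and 120 h as 80% inhibition of control growth; determined twice in duplicate.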

Assay [7] concerns Candida albicans. The experiment in a line: Antifungal activity against Candida albicans ATCC 90028 after 48 hrs by microdilution method. As to conditions: for MIC80: ATCC 90028, 48 h. An outline of the steps:
as §1

Assay [8] deals with Candida albicans. As to the kind of experiment: Antifungal activity against Candida albicans ATCC 44859 after 24 hrs by microdilution method. As to conditions: for MIC80: ATCC 44859, 24 h. In a few lines:
as §1

The test system of assay [9] is Trichophyton mentagrophytes. The experiment in a line: Antifungal activity against Trichophyton mentagrophytes 445 after 120 hrs by microdilution method. As to conditions: for MIC80: Trichophyton mentagrophytes, 445, 120 h. An outline of the steps:
as §2

For assay [10], the system named is Pichia kudriavzevii. The experiment in a line: Antifungal activity against Candida krusei E28 after 24 hrs by microdilution method. As to conditions: for MIC80: E28, 24 h. An outline of the steps:
as §1

Assay [11] relates to Clavispora lusitaniae. As to the kind of experiment: Antifungal activity against Candida lusitaniae 2446/I after 48 hrs by microdilution method. In a few lines:
as §1

Assay [12] concerns Pichia kudriavzevii. The experiment in a line: Antifungal activity against Candida krusei ATCC 6258 after 48 hrs by microdilution method. As to conditions: for MIC80: ATCC 6258, 48 h. An outline of the steps: as §1
Assay [13] concerns Aspergillus fumigatus. As to the kind of experiment: Antifungal activity against Aspergillus fumigatus 231 after 48 hrs by microdilution method. As to conditions: for MIC80: Aspergillus fumigatus, 231, 48 h. An outline of the steps: (§3)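 Filamentous strains held on Sabouraud dextrose agar. NCCLS M27-A broth microdilution in RPMI 1640 with L-glutamine and 0.165 M MOPS, pH 7.0. DMSO diluent ≤2% final; twofold dilutions 500–0.48. Inoculum 5 × 10³ ± 0.2 cfu mL⁻¹ final.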

Assay [14] relates to Pichia kudriavzevii. As to the kind of experiment: Antifungal activity against Candida krusei E28 after 48 hrs by microdilution method. As to conditions: for MIC80: E28, 48 h. In a few lines: as §1
For assay [15], the system named is Candida albicans. The experiment in a line: Antifungal activity against Candida albicans ATCC 90028 after 24 hrs by microdilution method. As to conditions: for MIC80: ATCC 90028, 24 h. In a few lines:
as §1

The test system of assay [16] is Aspergillus fumigatus. The experiment in a line: Antifungal activity against Aspergillus fumigatus 231 after 24 hrs by microdilution method. As to conditions: for MIC80: Aspergillus fumigatus, 231, 24 h. An outline of the steps: as §3
For assay [17], the system named is Candida parapsilosis. The experiment in a line: Antifungal activity against Candida parapsilosis ATCC 22019 after 48 hrs by microdilution method. As to conditions: for MIC80: Lodderomyces parapsilosis, ATCC 22019, 48 h. An outline of the steps:
as §1

The subject of assay [18] is Candida tropicalis. The experiment in a line: Antifungal activity against Candida tropicalis 156 after 48 hrs by microdilution method. As to conditions: for MIC80: Candida tropicalis, 156, 48 h. An outline of the steps: as §1
Assay [19] has as its system Lichtheimia corymbifera. The experiment in a line: Antifungal activity against Absidia corymbifera 272 after 24 hrs by microdilution method. As to conditions: for MIC80: Lichtheimia corymbifera, 272, 24 h. In a few lines:
as §3

In assay [20] the test system is Trichosporon beigelii. The experiment in a line: Antifungal activity against Trichosporon beigelii 1188 after 48 hrs by microdilution method. As to conditions: for MIC80: Trichosporon beigelii, 1188, 48 h. In a few lines:
as §1

For assay [21], the system named is Lichtheimia corymbifera. The experiment in a line: Antifungal activity against Absidia corymbifera 272 after 48 hrs by microdilution method. As to conditions: for MIC80: Lichtheimia corymbifera, 272, 48 h. An outline of the steps:
as §3

Assay [22] relates to Pichia kudriavzevii. The experiment in a line: Antifungal activity against Candida krusei ATCC 6258 after 24 hrs by microdilution method. As to conditions: for MIC80: ATCC 6258, 24 h. An outline of the steps:
as §1

Assay [23] deals with Trichosporon beigelii. As to the kind of experiment: Antifungal activity against Trichosporon beigelii 1188 after 24 hrs by microdilution method. As to conditions: for MIC80: Trichosporon beigelii, 1188, 24 h. In a few lines: as §1
In assay [24] the test system is Candida tropicalis. The experiment in a line: Antifungal activity against Candida tropicalis 156 after 24 hrs by microdilution method. As to conditions: for MIC80: Candida tropicalis, 156, 24 h. In a few lines: as §1

Converted amounts (≈) assume the structure as drawn. The source made the active and inactive calls. The rule behind the calls is not given here.

With `COc1ccc(OCC2C=C(c3ccc(Br)cc3)C(=O)O2)cc1` (stereo not given), the MIC80 worked out at 0.97 µM (≈ 0.364 µg/mL) in assay [1]; 1.95 µM (≈ 0.732 µg/mL) in assay [2]; 3.9 µM (≈ 1.46 µg/mL) in [3]; 7.81 µM (≈ 2.93 µg/mL) in [4]; 1.95 µM (≈ 0.732 µg/mL) in assay [5]; 1.95 µM (≈ 0.732 µg/mL) in [6]. Moreover, the MIC80 in assay [7] was 7.81 µM (≈ 2.93 µg/mL); in assay [8], 0.97 µM (≈ 0.364 µg/mL); in [9], 1.95 µM (≈ 0.732 µg/mL); in assay [10] it was 7.81 µM (≈ 2.93 µg/mL); in assay [11], 7.81 µM (≈ 2.93 µg/mL); in assay [12] it was 15.6 µM (≈ 5.86 µg/mL). Besides, the MIC80 worked out at 7.81 µM (≈ 2.93 µg/mL) in [13]; 15.6 µM (≈ 5.86 µg/mL) in assay [14]; 1.95 µM (≈ 0.732 µg/mL) in assay [15]; 3.9 µM (≈ 1.46 µg/mL) in [16]; 15.6 µM (≈ 5.86 µg/mL) in [17]; 7.81 µM (≈ 2.93 µg/mL) in assay [18]. For the same compound, the MIC80 in assay [19] was 31.2 µM (≈ 11.7 µg/mL); in assay [20], 15.6 µM (≈ 5.86 µg/mL); in [21], 62.5 µM (≈ 23.5 µg/mL); in assay [22], 7.81 µM (≈ 2.93 µg/mL); in [23], 7.81 µM (≈ 2.93 µg/mL); in [24] it was 7.81 µM (≈ 2.93 µg/mL).
With `O=C1CCC=C1c1ccc(Cl)c(Cl)c1`, the outcome in assay [2], in assay [3], in assay [4], in assay [6], in [7] and in assay [8] was inactive. Further, the result in assay [9], in assay [10], in [11], in assay [12], in assay [13] and in [14] was inactive. Also, the outcome in assay [15], in assay [16], in assay [17], in assay [18], in [19] and in assay [20] was inactive. Further, the result in assay [21], in assay [22], in assay [23] and in [24] was inactive.
Take `CC(=O)OCC/C=C1/C=C(c2ccc(Br)cc2)C(=O)O1`: the MIC80 in [1] was 250 µM (≈ 84.3 µg/mL); in assay [2], 500 µM (≈ 169 µg/mL); in assay [3], more than 500 µM; in assay [4], 250 µM (≈ 84.3 µg/mL); in assay [5], more than 500 µM; in assay [6], 15.6 µM (≈ 5.27 µg/mL). The MIC80 in assay [7] was more than 500 µM; in assay [8], 15.6 µM (≈ 5.27 µg/mL); in assay [9], 15.6 µM (≈ 5.27 µg/mL); in assay [10], 500 µM (≈ 169 µg/mL); in [11] it was more than 500 µM; in [12] it was more than 500 µM. Further, the MIC80 in [13], in assay [14], in [15], in assay [16], in assay [17] and in [18] was more than 500 µM each time. Besides, the MIC80 was 250 µM (≈ 84.3 µg/mL) in assay [19]; more than 500 µM in assay [20]; 250 µM (≈ 84.3 µg/mL) in assay [21]; 500 µM (≈ 169 µg/mL) in [22]; more than 500 µM in [23]; more than 500 µM in [24].

These data come from ChEMBL document CHEMBL1157589, “Antifungal 3,5-disubstituted furanones: From 5-acyloxymethyl to 5-alkylidene derivatives” (Bioorg Med Chem, 2010).
